According to the RNAGym collection of RNA variant scans (doi:10.1126/science.aae0568):
Fewer inactive variants are shown than the library holds.

B1: tRNA (parent)
chain: GUUCCGUUGGCGUAAUGGUAACGCGUCUCCCUCCUAAGGAGAAGACUGCGGGUUCGAGUCCCGUACGGAACG

Variants of: B1
Test: yeast fitness relative to wild type (ratio to wild type); higher = fitter; tRNA-Arg(CCU), competitive growth, 37 C, YPD
In short: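 Start and end populations of a pooled competition were compared by 100-nucleotide paired-end sequencing of gene amplicons. The Saccharomyces cerevisiae strains carried tRNA-Arg(CCU) gene variants at the native genomic locus, synthesised with a 3% per-site mutation rate at 69 sites, and competed in YPD at 37°C for 24 hours in six parallel replicates. Darwinian fitness relative to wild type was based on the change in genotype frequencies. Genotypes required ≥ 100 starting reads, and estimates < 0.5 were set to 0.5.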

Variant | yeast fitness
GUUCCGUUGGCGUAAUCGUAACGCGUCUCCCUCAUAAGGAGAAGACUGCAGGGUCGAGUUCCGUACGGAACG [G17C C34A G50A U53G C60U] | ≤ 0.5
GUUCCGUUGGCGUAAUCGUAACGCGUCUCCCUCCUAAGCAGAAGGCUGCGGGUACGAGUCCCGUACGGAACG [G17C G39C A45G U54A] | ≤ 0.5
GUUCCGUUGGCGUAAUCGUAACGCGUCUACCUCCUAAGGAGAAGAUUGCGGGUUCGAGUCCCGUACGGAACG [G17C C29A C46U] | 0.867
GUUCCGUUGGCGUAAUCGUAACGCGUCUGCCGCCUAAAGAGAAGACUGCGGGCUCGAGUCCCGUACGGAACG [G17C C29G U32G G38A U53C] | ≤ 0.5
GUUCCGUUGGCGUAAUCCUAACGCGUCUCCCUCCUAAGAAGAAGACUGCGGGUUCGCGUCCCGUACGGAACG [G17C G18C G39A A57C] | ≤ 0.5
GUUCCGUUGGCGUAAUCGUAACGCGUCUCCCUCCUAAGGAGAAGAAUGCGGGUUCGAGUCCCGUACGGAACG [G17C C46A] | 0.609
GUUCCGUUGGCGUAAUCGUAACGCGUCUCCCUCCUAAGGAGAAGAUUGCGGGUUCGAGUCCCGUACGGAACG [G17C C46U] | 0.686
GUUCCGUUGGCGUAAUCGUAACGCCUCUCCCUCCUAGGGAGAAGACUGCGGGUUCGAGUCCCGUACGGAACG [G17C G25C A37G] | ≤ 0.5
GUUCCGUUGGCGUAAUCGUAACGCGUCUCCCUCCUAAGGAGAAGACUGCGGGUUUGAGUCCCCUACCGAACG [G17C C55U G63C G67C] | ≤ 0.5
GUUCCGUUGGCGUAAUCGUAACGCGUCUCCCUCAUAAGGAGAAGACUGCGGGUUCGCGUCCCGUACGGAACG [G17C C34A A57C] | 0.561
GUUCCGUUGGCGUAAUCGUAACGCGUCUCCCUCAUAAGGAGAAGACUGCGGGUUCGAGCCCCGUACGGAACG [G17C C34A U59C] | 0.542
GUUCCGUUGGCGUAAUCCUAAAGCGUCUCCCUCCUAAGGACUAGACUGCGGGUUCGAGUCCCGCACGGAACG [G17C G18C C22A G41C A42U U64C] | ≤ 0.5
GUUCCGUUGGCGUAAUCGUAACGCGUCUCCCUCCUAAGGAGAAGAGUGCGGGUUUGAGUCCCGUACGGAACG [G17C C46G C55U] | 0.571
GUUCCGUUGGCGUAAUCGUAACGCGUCUUCCUCCUACGGAGAAGACUGCGGGUUCGAGUCCCGUACAGAACG [G17C C29U A37C G67A] | 0.575
GUUCCGUUGGCGUAAUCGUAACGCGUCUCGCCCCUAAGGAGAAGACUGCGGGUUCGAGUGCCAUUUGGAACG [G17C C30G U32C C60G G63A A65U C66U] | 0.544
GUUCCGUUGGCGUAAUCGUAACGCGUCUCUCUCCUGAGGAGAAGACUGCGGGUUCGAGUCCCGUACUGAGCG [G17C C30U A36G G67U A70G] | ≤ 0.5
GUUCCGUUGGCGUAAUCGUAACGCGUUUCCCUCCUAAGGAGAAGACUGCGGGUUCGAGUCCCGUGCGGAACG [G17C C27U A65G] | 0.598
GUUCCGUUGGCGUAAUCGUAACGCGUCUGCCUCCUAAGAAGAAGACUGCGGGUUCGAGUCCCGUACGGAUCG [G17C C29G G39A A70U] | ≤ 0.5
GUUCCGUUGGCGUAAUCGUAACGCGUCUCCCUCUUAAGGAGAAGACUGCGGGUUCGAGUCCCGUACGAAACG [G17C C34U G68A] | 0.536

Variant | yeast fitness
GUUCCGUUGGCGUAAUCGUAACGCGUCUCCCUCCUAAGGAGAAGACUGCGGGUUUGAGUCCCGUACGGUUCG [G17C C55U A69U A70U] | ≤ 0.5
GUUCCGUUGGCGUAAUCGUAACGCGUCUUCCUCCUAAGGAGAAGACUGCGGGAUCGAGUCCCGUAAGGAACG [G17C C29U U53A C66A] | ≤ 0.5
GUUCCGUUGGCGUAAUCGUAACGCGUCUCGCUCCUAAGGAGAAGACUGCGGGUUCGAGUGCCGUACGGAACG [G17C C30G C60G] | 0.904
GUUCCGUUGGCGUAAUCGUAACGCGUCUCCCUCCUAAGGAGAAGACUGUGGGUUCGAGUCGCGUAUGGAACG [G17C C49U C61G C66U] | ≤ 0.5
GUUCCGUUGGCGUAAUCCUAAAGCGUCUCCCUCCUAAGGAGAAGACUGCGGGUUCGAGUACCGUAUGGAACG [G17C G18C C22A C60A C66U] | 0.561
GUUCCGUUGGCGUAAUCGUAACGCGUCUCCUUCCUAAGGAGCAGACUGAGGGUUCGAGUCCCGUACGGAACG [G17C C31U A42C C49A] | 0.534
GUUCCGUUGGCGUAAUCGUAACGCGUCUUCCACCUAAGGAGAAGAUUGCGGGUUCGAGUCCCGUACGGAACG [G17C C29U U32A C46U] | ≤ 0.5
GUUCCGUUGGCGUAAUCGUAACCCGUCUCCCUCCUAAGGAGAUGACUGAGGGUUCGAGUCCCGUAUGGAACG [G17C G23C A43U C49A C66U] | 0.634
GUUCCGUUGGCGUAAUCGUAACGCGUCUCCGUCCUAAGGAGCAGACUGCGGGUUCGAGUCCCGUAUGGAACG [G17C C31G A42C C66U] | ≤ 0.5
GUUCCGUUGGCGUAAUCCUAAAGCGUCUCCCUCCUAAGGAGAAGACUGCGGGUUCGAGUACCGUACGGAACG [G17C G18C C22A C60A] | 0.529
GUUCCGUUGGCGUAAUCGUAACGCGUCUCCCUUCUAAGGAGAAGACUGCGGGUUCAAGUCCCGUACGGUACG [G17C C33U G56A A69U] | ≤ 0.5
GUUCCGUUGGCGUAAUCGUAACGCGUCUCCCUCCUAAGCAGAAGUCUGCGGGUUCGACUCCCGUACGGAACG [G17C G39C A45U G58C] | ≤ 0.5
GUUCCGUUGGCGUAAUCGUAACGCGUCUCCCUCCUAAGGAGAAGACUGGGGGUUCGAGUCACGUACGGAACG [G17C C49G C61A] | ≤ 0.5
GUUCCGUUGGCGUAAUCGUAACGCGUCUCCCUCCUAAGGAGAAGACUGCGGGUUGGAGUCCCGUACAGCACG [G17C C55G G67A A69C] | ≤ 0.5
GUUCCGUUGGCGUAAUCGUAACGCAUCUCCCUCCUAAGGAGAAGACUGAGGGUUCGAGUCCCGUACGGAACG [G17C G25A C49A] | ≤ 0.5
GUUCCGUUGGCGUAAUCGUAACGCGUCUCCCUACUAAGGAGAAGACUGCGGGUUCGAGUCCCGUACGGAACG [G17C C33A] | ≤ 0.5
GUUCCGUUGGCGUAAUCGUAACGCGUCUCCCUGCUAAGGAGAAGACUGCGGGUUCGAGUCCCGUACGGAACG [G17C C33G] | 0.534
GUUCCGUUGGCGUAAUCGUAACGCGUUUCCCUCCUAAGGAGAAGACUGCGGGUUCGAGUCCCGCACGGAACG [G17C C27U U64C] | ≤ 0.5
